Experimental data from ChEMBL document CHEMBL2331485, “Pyrimidoaminotropanes as potent, selective, and efficacious small molecule kinase inhibitors of the mammalian target of rapamycin (mTOR)” (J Med Chem, 2013).
The source made the active and inactive calls. The rule behind the calls is not given here.

Legend:
[1] = Kinetic solubility of the compound; assay type: physicochemical; details: for solubility kinetic: read-out: Kinetic_solubility
Cytochrome P450 3A4 = Cytochrome P450 3A4 (Homo sapiens, UniProt P08684); assay: Time dependent inhibition of human CYP3A4 preincubated for 30 mins in presence of NADPH; assay type: ADME
Cytochrome P450 3A4, sequence (P08684 whole entry): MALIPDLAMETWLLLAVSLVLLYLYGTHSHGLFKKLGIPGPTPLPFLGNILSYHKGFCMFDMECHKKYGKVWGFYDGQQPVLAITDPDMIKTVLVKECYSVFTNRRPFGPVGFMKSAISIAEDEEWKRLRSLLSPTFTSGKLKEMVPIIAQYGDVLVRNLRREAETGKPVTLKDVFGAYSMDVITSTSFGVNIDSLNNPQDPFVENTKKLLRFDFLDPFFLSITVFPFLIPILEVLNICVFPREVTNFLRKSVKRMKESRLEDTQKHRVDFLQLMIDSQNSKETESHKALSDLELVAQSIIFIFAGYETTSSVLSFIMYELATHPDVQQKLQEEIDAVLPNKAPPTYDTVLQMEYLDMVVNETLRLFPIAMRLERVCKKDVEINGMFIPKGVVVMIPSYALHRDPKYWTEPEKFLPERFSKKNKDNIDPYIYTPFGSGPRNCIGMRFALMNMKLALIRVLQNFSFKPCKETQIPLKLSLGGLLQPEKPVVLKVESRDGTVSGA
How it was run: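 TDI IC50 is the inhibitor concentration giving 50% loss of CYP3A4 activity after a 30 min pre-incubation with NADPH. It is reported as clean where no IC50 could be measured.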

[2] = Cytotoxicity against human MCF7 neo/Her2 cells after 3 days by CellTiter-Glo assay; details: MCF7, 72 h
PC-3 = assay: Cytotoxicity against human PC3 cells after 4 days by CellTiter-Glo assay; details: PC-3, 96 h
[3] = Inhibition of mTORC2 in human NCI-PC3 cells assessed as inhibition of AKT phosphorylation
[4] = Plasma protein binding in mouse at 5 uM after 4 hrs by rapid equilibrium dialysis; assay type: ADME, cell-free; details: read-out: PPB (converted)
[5] = Plasma protein binding in human at 5 uM after 4 hrs by rapid equilibrium dialysis; assay type: ADME, cell-free; details: read-out: PPB (converted)
[6] = Plasma protein binding in rat at 5 uM after 4 hrs by rapid equilibrium dialysis; assay type: ADME, cell-free; details: read-out: PPB (converted)
[7] = Half life in mouse at 1 mg/kg, iv; assay type: ADME, organism-based; parameters: dose 1 mg/kg, route intravenous; details: in vivo
How it was run: (§1)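 Mouse PK used iv dosing at 1 mg/kg as a 60% PEG solution and po dosing at 5 mg/kg as a suspension in MCT. Clearance, unbound clearance, Vss, t1/2 and oral bioavailability were derived from these doses.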

[8] = Oral bioavailability in mouse at 5 mg/kg; assay type: ADME, organism-based; details: in vivo; how it was run: as §1
[9] = Volume of distribution at steady state in mouse at 1 mg/kg, iv; assay type: ADME, organism-based; parameters: dose 1 mg/kg, route intravenous; details: in vivo, read-out: Vdss; how it was run: as §1
[10] = Clearance in mouse at 1 mg/kg, iv; assay type: ADME, organism-based; parameters: dose 1 mg/kg, route intravenous; details: in vivo; how it was run: as §1
Mus musculus [11] = assay: Unbound clearance in mouse at 1 mg/kg, iv; assay type: ADME, organism-based; parameters: dose 1 mg/kg, route intravenous; details: in vivo; how it was run: as §1
[12] = Clearance in mouse liver microsomes; assay type: ADME, Microsome
[13] = Clearance in rat liver microsomes; assay type: ADME, Microsome
[14] = Clearance in human liver microsomes; assay type: ADME, Microsome
[15] = Antitumor activity against human MCF7-neo/Her2 xenografted in nude mouse at 37 mg/kg, qd measured after 14 days; assay type: functional; details: 336 h, read-out: TGI
Plasma [16] = assay: Unbound plasma concentration in NCR nude mouse xenografted with human PC3 cells at 50 to 100 mg/kg, po measured at 6 to 10 hrs; assay type: ADME, organism-based, PC-3; parameters: route oral; details: in vivo
Plasma [17] = assay: Plasma concentration in NCR nude mouse xenografted with human PC3 cells at 50 to 100 mg/kg, po measured at 6 to 10 hrs; assay type: ADME, organism-based, PC-3; parameters: route oral; details: in vivo
Mus musculus [18] = species on record: Mus musculus; details: NCR, NCI-PC3, 50 to 100 mg/kg
Mus musculus [19] = species on record: Mus musculus; details: NCR, NCI-PC3, 50 to 100 mg/kg; remark: listed apart in the source

Row | Structure (SMILES) | solubility kinetic [1] [µM] | EC50 [2] [nM] | EC50 (PC-3) [nM] | IC50 [3] [nM] | fraction unbound at 4 h, 5 µM [4] | fraction unbound at 4 h, 5 µM [5] | fraction unbound at 4 h, 5 µM [6] | half-life [7] [min] | bioavailability [8] [%] | Vd [9] [L/kg] | clearance [10] [mL/min/kg] | CL free (Mus musculus [11]) [mL/min/kg] | CLhep predicted [12] [mL/min/kg] | CLhep predicted [13] [mL/min/kg] | CLhep predicted [14] [mL/min/kg] | Kinetic_solubility [1] | also measured
1 | CCNC(=O)Nc1ccc(-c2nc3c(c(N4CCOC[C@@H]4C)n2)[C@H]2CC[C@@H](C3)N2S(C)(=O)=O)cc1 | > 75 | 806 | 260 | 18 | – | – | – | – | – | – | – | – | – | – | – | – | IC50 (Cytochrome P450 3A4): 5000 nM
2 | CCNC(=O)Nc1ccc(-c2nc3c(c(N4CCOC[C@@H]4C)n2)C[C@@H]2CC[C@H]3N2C(=O)COC)cc1 | – | 36 | 47 | 2.2 | 0.07 | 0.27 | 0.21 | 49.2 | 47 | 0.66 | 9.38 | 134 | 69 | 31 | 17 | soluble | –
3 | CCNC(=O)Nc1ccc(-c2nc3c(c(N4CCOC[C@@H]4C)n2)C[C@@H]2CC[C@H]3N2C(C)=O)cc1 | – | 61 | 16 | 2 | 0.02 | 0.16 | 0.16 | 72 | 40 | 0.54 | 4.62 | 200 | 42 | 24 | 15 | soluble | –
4 | CCNC(=O)Nc1ccc(-c2nc3c(c(N4CCOC[C@@H]4C)n2)CCN(C2COC2)C3)cc1 [RG-7603] | – | – | – | – | – | – | – | – | – | – | – | 100 | – | – | – | – | inhibition in vivo at 37 mg/kg [15]: 60%; IC50 [2]: 567 nM; IC50 (PC-3): 270 nM
5 | CCNC(=O)Nc1ccc(-c2nc3c(c(N4CCOC[C@@H]4C)n2)[C@H]2CC[C@@H](C3)N2C)cc1 | > 75 | 97 | 103 | 3.9 | 0.32 | 0.62 | 0.73 | 48 | 114 | 4.5 | 67 | 207 | 42 | 18 | 12 | – | Cp(f) (Plasma [16]): > 320 nM; concentration (Plasma [17]): > 1000 nM; inhibition (Mus musculus [18]): Active; inhibition (Mus musculus [19]): Active
6 | CCNC(=O)Nc1ccc(-c2nc3c(c(N4CCOC[C@@H]4C)n2)[C@@H]2CC[C@H](C3)N2C2COC2)cc1 | > 75 | 971 | 579 | 45 | – | – | – | – | – | – | – | – | – | – | – | – | –
7 | CCNC(=O)Nc1ccc(-c2nc3c(c(N4CCOC[C@@H]4C)n2)[C@H]2CC[C@@H](C3)N2C(C)=O)cc1 | > 75 | 460 | 180 | 30 | – | – | – | – | – | – | – | – | – | – | – | – | IC50 (Cytochrome P450 3A4): 7300 nM
8 | CCNC(=O)Nc1ccc(-c2nc3c(c(N4CCOC[C@@H]4C)n2)C[C@@H]2CC[C@H]3N2C(C)(C)C(=O)NC)cc1 | – | 17 | 13 | 0.6 | – | – | – | – | – | – | – | – | – | – | – | soluble | –
